Variants at the floor of the assay were thinned out. Bounds are passed on as bounds.

The record followed here is the RNAGym collection of RNA variant scans (doi:10.1126/science.aae0568).

To fix the notation:
B1: tRNA (parent)
chain: GUUCCGUUGGCGUAAUGGUAACGCGUCUCCCUCCUAAGGAGAAGACUGCGGGUUCGAGUCCCGUACGGAACG

The data set covers variants of B1. Kind of data set: yeast fitness relative to wild type (ratio to wild type); higher = fitter; tRNA-Arg(CCU), competitive growth, 37 C, YPD. The method in brief:
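Gene amplicons from the start population and from each of six end populations were read by 100-nucleotide paired-end sequencing. Those end populations came from pooled Saccharomyces cerevisiae strains carrying tRNA-Arg(CCU) gene variants at the native locus, competed in YPD at 37°C for 24 hours. Fitness relative to wild type was worked out from changes in genotype frequencies. Genotypes needed ≥ 100 starting reads, and estimates < 0.5 were set to 0.5.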
Turning to GUUCCGUUGGCUUAAUGGUAACGCGUCUCCCUCCUAAAGAGAAGACUGCGGAUUCCAGUCCCGUACGGAACG [G12U G38A G52A G56C], the yeast fitness was at most 0.5.

Regarding GCUACGUUGGCGUAAUGGUAACGCGUCUCCCUCAUAAGGAGAGGACUGCGGCUUCGAGUGCCGUGCGGAACG [U2C C4A C34A A43G G52C C60G A65G], the yeast fitness is at most 0.5.

As for GUUCCGUUGGCGCAAUGCUAACGCGUCUCCCUCCUAAGGAGAAGACUGCGGGUUCGAGUCCCGUACGGAACG [U13C G18C], the yeast fitness is 0.618.

Turning to GUUCCGUUGGCGUAAUGGUAACGCGUCUCCCUCCUAAGGAGAAGAGUGCGGGUUCGAGUCCCGUACGGUACG [C46G A69U], the yeast fitness worked out at 1.03.

For the variant GUUUCGUUGGCGUAAUGGUAACGUGUCUCCCUCCUCAGGAGAAGACUGCGGGUUCGAGUCCCGUACGGAACG [C4U C24U A36C], the yeast fitness was at most 0.5.

With GUUCCGUUGGCGUAAUAGUAACGCGUCUCCGUCCUAAGGAGAAGACUACGGGUUCGAGUCCCGUACGGAACG [G17A C31G G48A], the yeast fitness was at most 0.5.

Take GUUCAGUUGGCGUAAUGGUAACGCGUCUCCCUCCUAAGGAGAAGACUGCGGGGUCGAGUACCGUACGGAACG [C5A U53G C60A]: the yeast fitness was at most 0.5.

As for GUUCGGUUGGCGUAAUGGUAAUGCGUCUCCGUCCUAAGGAGAAGACUGCGGGUUCGAGUACCGUACGGAACG [C5G C22U C31G C60A], the yeast fitness is at most 0.5.

In the case of GUUCCGUUGGCGGAAUGGUAACGCGUCUCCCUCCUAAGGAGAAGACUGCGGGUUCGAGUUCCGUACGGAACG [U13G C60U], the yeast fitness came to 0.747.

Turning to GUUCCGCUGGCGUAAUGGUAACGCGUCUCCCUCCUUAGGAGAAGACUGGGGGUUCGAGUCCCGUACGGAACG [U7C A36U C49G], the yeast fitness turned out to be 0.744.

As to GUUCCGUUGGCGUAGUGGUAACGCGUCUCCCUCCUAAGGAGAAGACUGCGGGUUCGAGUCCCGUACGGCACG [A15G A69C], the yeast fitness was 0.999.

On to GUUCCGUUGGCGUAAUGGUAACGCAUCUCCCUCCUAAGGAGAAGCCUGCGGGUUCGAGUCCCGUAUCGAACG [G25A A45C C66U G67C], for which the yeast fitness worked out at 0.608.

For GUUUCGUUCGCGUAAUGAUAACGCGGCUCCCUCCUAAGGAGAAGCCUGCGGGUUCGAGUCCCGUACGGAACG [C4U G9C G18A U26G A45C], the yeast fitness was at most 0.5.

On to GUUCCGUUGGCGUAAUGGUAACGCGUCUCCCUCGUAAGGAGAAGACUGCGGGUUCGAGCCCCGUACGGAACG [C34G U59C], for which the yeast fitness worked out at 0.602.

Take GUUCCGUUGGCGUAAAGGCAACGCGUCUCCCUCCUAAGGAGAAGACUGCGGGUUCGAGUCACGUUCGGAACG [U16A U19C C61A A65U]: the yeast fitness is 0.6.

Turning to GUUCCGUUGGUGUAAUGGUAACGCGUCUCCCUCCUACGGAGAAGACUGCGGGUUCGAGUCCCGUAUGGAACG [C11U A37C C66U], the yeast fitness was determined as 0.611.

As to GGUCCGUUGGCGUUAUGGUAACGCGUCUCCCUCCUAAGGAGAAGACUGCGGGUUCGAGUCCCGUACGGAACG [U2G A14U], the yeast fitness stood at 0.502.

As for GUUCCGUUGGCGUAGUGGUAACGCAUCUCCCUCCUAAGGAGAAGACUGCGGGUUCGAGUCCCGUACGGAACG [A15G G25A], the yeast fitness was 0.87.

As to GUACCGUUGGCGUAAUGGUUACGCGUCUGCCUCCUAAGGUGAAGACUGCCGGUUCGAGUCCCGUACGGAACG [U3A A20U C29G A40U G50C], the yeast fitness is at most 0.5.

GUUCCGUUGGCGUAAUGGUAACGCGUCUCCCUCCUAAGGAGAAGCCAGCGGGUUCGAGUCCCGUAUGGAACG [A45C U47A C66U]: the yeast fitness worked out at 0.595.

Regarding GUUCCGUUAGCGUAAUGGUAACGCGUCUCCCUCCUUAGGAGAAGACUGCGAGUUCGAGUCGCGUACGGAACG [G9A A36U G51A C61G], the yeast fitness was at most 0.5.

In the case of GUUCCGUUGGUGUAUUGGUAACGCGUCUCCCUCCUAAGGAGAAGACUGCGAGUUCCAGUCCCGUACGGAACG [C11U A15U G51A G56C], the yeast fitness was at most 0.5.

Take GUUCCGUUGGCGUAAUGGUAACGCGUCUCCCUCUUAAGGAGAAGACUGCGGGUUCGAGACCCGUACGGAACG [C34U U59A]: the yeast fitness was 0.762.

GUUCCGUAGGCGUAUUGGUAACGCGUCUUCCUCCUAAGGAGAAGACUGCGGGUUCGAGUCCCGUACGGAACG [U8A A15U C29U]: the yeast fitness is at most 0.5.

Consider GUUCCGUUGGCGUAAUGGUAACGCGUCUCCCUCCUAGGGAGAACACUGCGGGUUCGAGUCCCGUACGGAACG [A37G G44C], for which the yeast fitness worked out at 0.809.

For GAUCCGUUGGCGUUAUGGUAACGCGUCUCCCUCCUAAGGACAAGACUGCGGGUUCGAGUCCCGUACGGAACG [U2A A14U G41C], the yeast fitness was at most 0.5.

Take GUUCCGUUGGGGUAAAGGUAACGUGUCUCCCUCCUAAGGAGAAGACUGCGGGUUCGAGUCCCGUACGGAACG [C11G U16A C24U]: the yeast fitness was at most 0.5.

As for GUUCCGUUGGCGUAAUGGUAACGCGUCUCUCUCCUAAGGAGAAGACUGCGGGGUCGAGUCCCGUACGGAACG [C30U U53G], the yeast fitness was determined as 0.618.

Turning to GUUCCGUUGGCGCAAUGGUAACGCGUCUCCGUCCUAAGGAGAAGACUGCGGGUUCGAGUCCCGUACGGAACG [U13C C31G], the yeast fitness was determined as 0.933.

As to GUUCCGUUGGCGCAAUGGUAAGGUGUCUCCCUCCUACGGAGAAGACUGCGCGUUUGAGUCCCGUACGGCUCG [U13C C22G C24U A37C G51C C55U A69C A70U], the yeast fitness was at most 0.5.

For the variant GUUCCGUUGGCGUAAUGGUAACGCGUCUCCCUCCUACGGAGACGACUGCGGGUUCGAGUCCCGUACGGAUCG [A37C A43C A70U], the yeast fitness stood at 0.622.

Regarding GUUCCGUUGGCGUAAUGGUAAGGCGUUUCCCUCCUAAGGAGAAGACUGCGGGUUCGAGACCCGUACGGAACG [C22G C27U U59A], the yeast fitness stood at 0.571.

As to GUUCCGUUGGCGUAAUGGUAACGCGUCUCCGUCCUAAGGAAAAGACCGCGGCUUCGAGUUCGGUAGGGAACG [C31G G41A U47C G52C C60U C62G C66G], the yeast fitness is at most 0.5.

With GUUCUGUUGGCGGAAUGGUAACGCGUCUCCCUCCUAAGGAGAAGACUGCGGGUUCGAGUCCCGUACGGUACG [C5U U13G A69U], the yeast fitness amounted to 0.76.

Regarding GUUCCGUUGGCGUAAUGGUAACGCGUCUCCCGCCAAAGGAGAAGACUACGGGUUCGAGUCCCCUACGGGACG [U32G U35A G48A G63C A69G], the yeast fitness was found to be 0.524.

GUUCCGUUGGCGUAAUGGUAACGCGUCUCCAUCCUAAGGGGAGGACUGCGGCUUCGAGGCCCGUACGGAACG [C31A A40G A43G G52C U59G]: the yeast fitness is at most 0.5.

Consider GUUCCGUUGGCGUAAUGGUAACGCGUCUCUGUCCUCAGGAGAAGACUGCGGGUUCGAGUCCCGUACGGAACG [C30U C31G A36C], for which the yeast fitness is at most 0.5.
